pIC50: −log10 of the molar value. Active and inactive are the calls of the source. The rule behind the calls is not given here.
What was measured:
[1] = system: HEK-293T; assay: Antiproliferative activity against human 293T cells incubated for 48 hrs by MTT assay; type: cell-based
In short: (§1)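 MTT assay on F10 (murine melanoma), HeLa, A549, MCF-7 and 293T (human renal epithelium) cells. IC50 given as mean ± SD of three independent experiments.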

[2] = system: MCF7; assay: Antiproliferative activity against human MCF7 cells incubated for 48 hrs by MTT assay; type: functional, cell-based; settings: MCF7, 48 h; in short: as §1
[3] = system: A549; assay: Antiproliferative activity against human A549 cells incubated for 48 hrs by MTT assay; type: functional, cell-based; settings: A549, 48 h; in short: as §1
[4] = species: Homo sapiens; assay: Selectivity index, ratio of IC50 for COX1 (unknown origin) to IC50 for COX2 (unknown origin)
In short: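 Ratio of COX-1 IC50 to COX-2 IC50, from human COX-1 and human COX-2 inhibitor screening assay kits. Each IC50 is the concentration giving 50% enzyme inhibition, taken as the mean of four determinations.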

[5] = system: HeLa; assay: Antiproliferative activity against human HeLa cells incubated for 48 hrs by MTT assay; type: functional, cell-based; in short: as §1
[6] = system: B16-F10; assay: Antiproliferative activity against mouse B16F10 cells incubated for 48 hrs by MTT assay; type: functional, cell-based; settings: B16-F10, 48 h; in short: as §1
[7] = target: Prostaglandin G/H synthase 1 (Homo sapiens, UniProt P23219); assay: Inhibition of COX1 (unknown origin) using arachidonic acid as substrate incubated for 10 mins by Ellman's reagent based COX-1/COX-2 ELISA assay
Prostaglandin G/H synthase 1, sequence (P23219 whole entry): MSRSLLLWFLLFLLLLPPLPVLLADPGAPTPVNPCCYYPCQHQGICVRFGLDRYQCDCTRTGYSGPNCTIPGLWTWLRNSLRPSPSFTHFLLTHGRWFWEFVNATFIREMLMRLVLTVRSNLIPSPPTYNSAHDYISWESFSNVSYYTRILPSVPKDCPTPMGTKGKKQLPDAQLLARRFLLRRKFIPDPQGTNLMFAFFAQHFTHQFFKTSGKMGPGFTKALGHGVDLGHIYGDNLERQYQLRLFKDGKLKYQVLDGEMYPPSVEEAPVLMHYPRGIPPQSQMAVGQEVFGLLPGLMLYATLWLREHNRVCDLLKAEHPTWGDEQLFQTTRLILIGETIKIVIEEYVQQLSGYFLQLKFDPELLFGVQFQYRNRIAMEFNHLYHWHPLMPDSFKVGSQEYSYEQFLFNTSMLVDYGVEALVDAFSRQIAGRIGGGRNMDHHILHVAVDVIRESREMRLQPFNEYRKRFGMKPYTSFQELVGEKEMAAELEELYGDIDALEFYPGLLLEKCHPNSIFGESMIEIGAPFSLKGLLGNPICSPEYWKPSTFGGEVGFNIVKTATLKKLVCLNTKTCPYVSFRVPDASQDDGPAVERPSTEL

[8] = Inhibition of 5-LOX assessed as calcium ionophore A23187-stimulated LTB4 production preincubated for 30 mins followed by calcium ionophore A23187 addition and measured after 30 mins by ELISA
[9] = target: T1, Prostaglandin G/H synthase 2 (Homo sapiens, UniProt P35354); assay: Inhibition of COX2 (unknown origin) using arachidonic acid as substrate incubated for 10 mins by Ellman's reagent based COX-1/COX-2 ELISA assay
T1 sequence (P35354 whole entry): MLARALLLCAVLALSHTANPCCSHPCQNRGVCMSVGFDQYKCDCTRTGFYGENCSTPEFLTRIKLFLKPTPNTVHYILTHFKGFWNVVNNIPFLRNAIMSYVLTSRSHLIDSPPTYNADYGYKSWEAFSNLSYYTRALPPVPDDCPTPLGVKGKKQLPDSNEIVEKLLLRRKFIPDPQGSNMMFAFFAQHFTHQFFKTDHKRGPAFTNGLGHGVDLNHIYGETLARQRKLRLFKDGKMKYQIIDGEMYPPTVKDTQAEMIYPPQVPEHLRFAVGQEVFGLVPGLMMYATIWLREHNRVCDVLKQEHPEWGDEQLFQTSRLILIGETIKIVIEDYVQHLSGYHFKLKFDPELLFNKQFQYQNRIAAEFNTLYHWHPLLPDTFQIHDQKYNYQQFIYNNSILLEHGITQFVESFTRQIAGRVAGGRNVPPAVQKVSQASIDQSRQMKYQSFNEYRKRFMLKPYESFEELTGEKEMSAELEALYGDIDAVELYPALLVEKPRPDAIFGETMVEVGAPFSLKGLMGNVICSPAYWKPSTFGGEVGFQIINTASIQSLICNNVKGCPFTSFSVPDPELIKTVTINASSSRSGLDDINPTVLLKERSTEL

[10] = system: B16-F10; assay: Antitumor activity against mouse B16F10 cells implanted in nude mouse assessed as reduction in tumor size at 20 mg/kg, ip administered once per 2 days for 14 days by caliper method; type: functional
In short: (§2)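 Nude mice were given 5×10^6 F10 cells subcutaneously in the right flank. At about 100 mm3, 24 mice were randomized into four groups of vehicle or compound. Dosing was intraperitoneal every two days for two weeks. Tumor volume was recorded every other day. Tumors were excised and weighed after the last treatment, and body weight was monitored.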

[11] = system: B16-F10; assay: Antitumor activity against mouse B16F10 cells implanted in nude mouse assessed as decrease in tumor weight at 20 mg/kg, ip administered once per 2 days for 14 days by caliper method relative to control; type: functional, organism-based; in short: as §2
[12] = system: B16-F10; assay: Inhibition of LPS-induced PGE2 production in mouse B16F10 cells at 6.25 uM incubated for 24 hrs by enzyme immunoassay; type: functional, cell-based
In short: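 F10 cells treated for 24 h alongside LPS (1 µg/ml), test agent at 6.25 µM. Supernatant collected by centrifugation and PGE2 measured with a PGE2 enzyme immunoassay (ELISA) kit. Mean ± SD of three independent experiments.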

Row | Compound | pIC50 [1] | pIC50 [2] | pIC50 [3] | Ratio IC50 [4] | pIC50 [5] | pIC50 [6] | pIC50 [7] | pIC50 [8] | pIC50 [9] | Activity [10] | Activity [11] | inhibition [12]
1 | NS(=O)(=O)c1ccc(-n2nc(C(=O)N3CCSCC3)cc2-c2ccc(C(F)(F)F)cc2)cc1 | 3.87 | 5.03 | 4.99 | 162 | 5.00 | 5.09 | 4.51 | 6.15 | 6.72 |  |  | 
2 | NS(=O)(=O)c1ccc(-n2nc(C(=O)N3CCSCC3)cc2-c2cccc(Cl)c2)cc1 | 3.72 | 4.90 | 4.81 | 140 | 4.83 | 4.86 | 4.53 | 6.06 | 6.66 to 6.68 |  |  | 
3 | NS(=O)(=O)c1ccc(-n2nc(C(=O)N3CCOCC3)cc2-c2cccc(F)c2)cc1 | 3.75 | 4.72 | 4.59 |  | 4.29 | 4.52 |  | 5.70 | 6.64 |  |  | 
4 | CCOc1ccc(-c2cc(C(=O)OCCCN3CCOCC3)nn2-c2ccc(S(N)(=O)=O)cc2)cc1 | 3.75 | 4.81 | < 4.00 |  | < 4.00 | < 4.00 |  | 6.14 | 5.12 |  |  | 
5 | Cc1ccc(-c2cc(C(F)(F)F)nn2-c2ccc(S(N)(=O)=O)cc2)cc1 [CELECOXIB] | 4.01 | 4.90 | 4.96 |  |  | 4.88 |  |  |  | 978.35 mm3 | Active | Active
6 | NS(=O)(=O)c1ccc(-n2nc(C(=O)N3CCOCC3)cc2-c2ccccc2)cc1 | 3.73 | 4.78 | 4.58 |  | < 4.00 | 4.79 |  | 5.92 | 6.16 |  |  | 
7 | NS(=O)(=O)c1ccc(-n2nc(C(=O)OCCCN3CCOCC3)cc2-c2ccc(C(F)(F)F)cc2)cc1 | 3.75 | 4.83 | 4.82 | 136 | 4.53 | 4.84 | 4.54 | 6.12 | 6.68 |  |  | 
8 | COc1cccc(-c2cc(C(=O)N3CCOCC3)nn2-c2ccc(S(N)(=O)=O)cc2)c1 | 3.87 | 4.59 | < 4.00 |  | < 4.00 | 4.54 |  | 6.02 | 5.65 |  |  | 
9 | CCOc1ccc(-c2cc(C(=O)OCCN3CCOCC3)nn2-c2ccc(S(N)(=O)=O)cc2)cc1 | 3.94 | 4.73 | 4.67 |  | 4.53 | 4.70 |  | 6.10 | 5.95 |  |  | 
10 | COc1ccc(-c2cc(C(=O)NCCCN3CCOCC3)nn2-c2ccc(S(N)(=O)=O)cc2)cc1 | 3.70 | 4.79 | 4.72 |  | < 4.00 | 4.89 |  | 6.01 | 6.15 |  |  | 
11 | NS(=O)(=O)c1ccc(-n2nc(C(=O)N3CCOCC3)cc2-c2ccc(C(F)(F)F)cc2)cc1 | 3.70 | 4.70 | 4.60 |  | 4.56 | 4.66 |  | 5.59 | 6.41 |  |  | 
12 | CCOc1ccc(-c2cc(C(=O)N3CCOCC3)nn2-c2ccc(S(N)(=O)=O)cc2)cc1 | 3.94 | 4.82 | 4.38 |  | 4.57 | 4.73 |  | 6.02 | 5.52 |  |  | 
13 | NS(=O)(=O)c1ccc(-n2nc(C(=O)NCCCN3CCOCC3)cc2-c2ccccc2)cc1 | 3.81 | 4.74 | 4.69 |  | 4.56 | 4.66 |  | 6.03 | 6.38 |  |  | 
14 | NS(=O)(=O)c1ccc(-n2nc(C(=O)OCCCN3CCOCC3)cc2-c2ccccc2)cc1 | 4.02 | 4.76 | 4.75 |  | 4.65 | 4.64 |  | 6.09 | 6.25 |  |  | 
15 | NS(=O)(=O)c1ccc(-n2nc(C(=O)N3CCOCC3)cc2-c2ccc(Br)cc2)cc1 | 3.79 | 4.75 | 4.70 |  | 4.65 | < 4.00 |  | 6.01 | 6.51 |  |  | 
16 | NS(=O)(=O)c1ccc(-n2nc(C(=O)OCCN3CCOCC3)cc2-c2ccc(C(F)(F)F)cc2)cc1 | 3.83 | 4.78 | 4.56 |  | 4.61 | 4.67 |  | 6.09 | 6.72 |  |  | 
17 | Cc1ccc(-c2cc(C(=O)N3CCSCC3)nn2-c2ccc(S(N)(=O)=O)cc2)cc1 | 3.98 | 4.74 | 4.70 |  | 4.87 | 4.81 |  | 5.80 | 6.05 |  |  | 
18 | NS(=O)(=O)c1ccc(-n2nc(C(=O)NCCN3CCOCC3)cc2-c2ccc(F)cc2)cc1 | 3.95 | 4.80 | < 4.00 |  | < 4.00 | < 4.00 |  | 6.00 | 6.80 |  |  | 
19 | NS(=O)(=O)c1ccc(-n2nc(C(=O)N3CCOCC3)cc2-c2ccc(Cl)cc2)cc1 | < 3.52 | < 4.00 | < 4.00 |  | < 4.00 | < 4.00 |  | 5.75 | 6.46 |  |  | 
20 | Cc1ccc(-c2cc(C(=O)N3CCOCC3)nn2-c2ccc(S(N)(=O)=O)cc2)cc1 | 3.72 | 4.75 | 4.64 |  | < 4.00 | 4.67 |  | 5.91 | 6.03 |  |  | 
21 | CCOc1ccc(-c2cc(C(=O)NCCN3CCOCC3)nn2-c2ccc(S(N)(=O)=O)cc2)cc1 | 3.81 | 4.59 | 4.78 |  | 4.68 | 4.62 |  | 6.07 | 6.07 |  |  | 

— ChEMBL document CHEMBL4346661, “Design, synthesis and evaluation of novel diaryl-1,5-diazoles derivatives bearing morpholine as potent dual COX-2/5-LOX inhibitors and antitumor agents” (Eur J Med Chem, 2019)
